Results from different studies.
Lines come from different studies, so protocols differ.
Mode: inhibitor
HDAC6: Protein deacetylase HDAC6 (HDAC6, Homo sapiens, UniProt Q9UBN7)
Dihydroorotate dehydrogenase, mitochondrial, putative: Dihydroorotate dehydrogenase, mitochondrial, putative (Plasmodium vivax, UniProt A5K1N1)
KCNH2: Voltage-gated inwardly rectifying potassium channel KCNH2 (KCNH2, Homo sapiens, UniProt Q12809)

SMILES	target	read-out	method	cell line	pH	IC50
O=c1oc(-c2ccco2)nc2ccccc12	Prothrombin (F2, Homo sapiens, UniProt P00734)	enzyme activity	absorbance		pH 7.4	> 50000 nM
O=C(NO)c1cccc(OS(=O)(=O)Oc2ccc(C(F)(F)F)cc2)c1	HDAC6	enzyme activity	fluorescence			842 nM
Cn1nc2c(=O)n(C3CC3)ncc2c1[C@](N)(c1ccc(C(F)(F)F)c(Cl)c1)C1CC1	Dihydroorotate dehydrogenase, mitochondrial, putative	enzyme activity	absorbance			6.7 nM
COc1ccc(C[C@H]2COC(=O)[C@@H]2Cc2ccc(OCC(=O)Nc3ccc(C(=O)Nc4ccccc4N)cc3)c(OC)c2)cc1OC	HDAC6	enzyme activity				> 10000 nM
CC1(F)CN(C(=O)Cn2c(=O)c(C(=O)NCc3ccc(Cl)cc3)cc3nccnc32)C1	KCNH2	ion current	patch clamp			5910 nM
COc1ccc2c(C(=S)N(C)CC(=O)O)cccc2c1C(F)(F)F	Aldo-keto reductase family 1 member B10 (AKR1B10, Homo sapiens, UniProt O60218, K125R)	enzyme activity				124 nM
CNCCN1CCN(c2cnc3c(cc(C(=O)NCc4ccc(Cl)cc4)c(=O)n3CC(=O)N3CC(C)(F)C3)n2)C1=O	KCNH2	ion current	patch clamp			> 40000 nM
Cc1c(C(=O)OC2CC2)nn(C)c1Cc1ccc(C(F)(F)F)nc1	Dihydroorotate dehydrogenase, mitochondrial, putative	enzyme activity	absorbance			16 nM
COc1cccc(OS(=O)(=O)Oc2cccc(C(=O)NO)c2)c1	HDAC6	enzyme activity	fluorescence			92 nM
C=CS(=O)(=O)c1ccc(Nc2nc(OCC3CCCCC3)c3nc[nH]c3n2)cc1	KCNH2	ion current	patch clamp	HEK293		5940 nM
CC(C)(C)c1ccc(OS(=O)(=O)Oc2cc(F)cc(C(=O)NO)c2)cc1	HDAC6	enzyme activity	fluorescence			2100 nM
CCn1cnc2c([C@@](O)(CC)c3ccc(C(F)(F)F)nc3)n(C)nc2c1=O	Dihydroorotate dehydrogenase, mitochondrial, putative	enzyme activity	absorbance			26 nM
COc1cnc2c(cc(C(=O)NCc3ccc(Cl)cc3)c(=O)n2CC(=O)N2CC(C)(F)C2)n1	KCNH2	ion current	patch clamp			2910 nM
CC[C@@](N)(c1cnc(C(F)(F)F)c(Cl)c1)c1c2ncn(C3CC3)c(=O)c2nn1C	Dihydroorotate dehydrogenase, mitochondrial, putative	enzyme activity	absorbance			40 nM
O=C(NO)c1cc(F)cc(OS(=O)(=O)Oc2ccccc2)c1	HDAC6	enzyme activity	fluorescence			77 nM
Cn1nc2c(=O)n(C3CC3)ncc2c1[C@](O)(c1cnc(C(F)(F)F)c(Cl)c1)C(F)(F)F	Dihydroorotate dehydrogenase, mitochondrial, putative	enzyme activity	absorbance			17 nM
Cc1cc(OS(=O)(=O)Oc2ccccc2)cc(C(=O)NO)c1	HDAC6	enzyme activity	fluorescence			3830 nM
CC[C@@](O)(c1cnc(C(F)(F)F)c(Cl)c1)c1c2cnn(C3CC3)c(=O)c2nn1C	Dihydroorotate dehydrogenase, mitochondrial, putative	enzyme activity	absorbance			19 nM
Cc1cc(OS(=O)(=O)Oc2ccc(-n3ccnc3)cc2)cc(C(=O)NO)c1	HDAC6	enzyme activity	fluorescence			4750 nM
